Experimental data from the RNAGym collection of RNA variant scans (doi:10.1126/science.aae0568).
Fewer inactive variants are shown than the library holds.

B1: tRNA (parent)
chain: GUUCCGUUGGCGUAAUGGUAACGCGUCUCCCUCCUAAGGAGAAGACUGCGGGUUCGAGUCCCGUACGGAACG

Variants of: B1
Assay: yeast fitness relative to wild type (ratio to wild type); higher = fitter; tRNA-Arg(CCU), competitive growth, 37 C, YPD
Method in brief: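 Changes in genotype frequencies gave Darwinian fitness relative to wild type. Frequencies were read by 100-nucleotide paired-end sequencing of gene amplicons before and after pooled Saccharomyces cerevisiae strains, carrying tRNA-Arg(CCU) gene variants at the native locus, were competed in YPD at 37°C for 24 hours in six replicates. A genotype was kept only with ≥ 100 starting reads, and estimates < 0.5 were set to 0.5.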
Variant C24A C62G has a yeast fitness of 0.706. Work on C24A C62G A70U yielded a yeast fitness of 0.562. With C24A C62U the yeast fitness was 0.724. In the case of C24A C66U, the yeast fitness is reported as 0.691. In the case of C24A G25A U47C, the yeast fitness is reported as at most 0.5. Variant C24A G25A U47C G52C has a yeast fitness of at most 0.5. Work on C24A G38A U47A C55G C61U yielded a yeast fitness of at most 0.5. For C24A G38C G48A, the yeast fitness was at most 0.5. C24A G38C G48C showed a yeast fitness of at most 0.5. C24A G39A C60A showed a yeast fitness of at most 0.5. C24A G39C gave a yeast fitness of 0.705. With C24A G39C A42G the yeast fitness was at most 0.5. For C24A G39C A57U A70C, the yeast fitness was at most 0.5. Work on C24A G39C A70C yielded a yeast fitness of 0.601. With C24A G41A the yeast fitness was 0.738. With C24A G41C G48A the yeast fitness was 0.625. For C24A G44C U59A, the yeast fitness was at most 0.5. For C24A G48C G67C, the yeast fitness was at most 0.5. In the case of C24A G50A C66U, the yeast fitness is reported as 0.5. C24A G51A C66U showed a yeast fitness of at most 0.5. Variant C24A G51C G52C has a yeast fitness of at most 0.5. Work on C24A G52C A57C yielded a yeast fitness of 0.561. C24A G56C showed a yeast fitness of 0.626. In the case of C24A G58A, the yeast fitness is reported as 0.859. C24A G58A A70G showed a yeast fitness of 0.574. Work on C24A G58C C62U yielded a yeast fitness of at most 0.5. C24A G63A showed a yeast fitness of 0.658. With C24A G63A U64A the yeast fitness was at most 0.5. Work on C24A U26A A43U C55A C66U yielded a yeast fitness of at most 0.5. C24A U26G showed a yeast fitness of 0.655. C24A U26G A43C showed a yeast fitness of 0.516. In the case of C24A U26G A43C C62G G63A C66G, the yeast fitness is reported as 0.514. For C24A U28C A57U, the yeast fitness was at most 0.5. C24A U28C G56A gave a yeast fitness of at most 0.5. C24A U28C U64C C66U gave a yeast fitness of at most 0.5. For C24A U32C, the yeast fitness was 0.612. C24A U32C C33U U54C showed a yeast fitness of 0.602. C24A U32C C55A C60U gave a yeast fitness of 0.698. For C24A U32C C61G, the yeast fitness was at most 0.5. Variant C24A U32G A36U A57C has a yeast fitness of at most 0.5. With C24A U32G A37G the yeast fitness was at most 0.5. C24A U35G A65C showed a yeast fitness of at most 0.5. C24A U35G C46U G68A gave a yeast fitness of at most 0.5. C24A U47A gave a yeast fitness of 0.619. For C24A U47A A70U, the yeast fitness was at most 0.5. For C24A U53C, the yeast fitness was 0.598. Variant C24A U54A has a yeast fitness of 0.634. C24A U59G C62U A70G gave a yeast fitness of 0.54. Work on C24A U59G C66U A70C yielded a yeast fitness of 0.529. For C24A U64A, the yeast fitness was 0.622. With C24A U64G the yeast fitness was 0.68. C24A U64G A70C showed a yeast fitness of at most 0.5. Variant C24G has a yeast fitness of 0.609. C24G A36C A37G A70C showed a yeast fitness of at most 0.5. Work on C24G A36C A65G A70C yielded a yeast fitness of at most 0.5. In the case of C24G A36C A70C, the yeast fitness is reported as 0.567. C24G A36C C46U G52A showed a yeast fitness of 0.637. Work on C24G A36C C55G yielded a yeast fitness of 0.587. Work on C24G A36C C55G A65G yielded a yeast fitness of at most 0.5. For C24G A36G, the yeast fitness was 0.557. For C24G A36G A40C, the yeast fitness was at most 0.5. C24G A36G A40C C55G G63C gave a yeast fitness of at most 0.5. C24G A36G A42C C61U C62G gave a yeast fitness of at most 0.5. Variant C24G A36G A45G C61A A70G has a yeast fitness of at most 0.5. Variant C24G A36G A65U has a yeast fitness of 0.554. Work on C24G A36G A70G yielded a yeast fitness of at most 0.5. With C24G A36G C55A the yeast fitness was at most 0.5. In the case of C24G A36G G39C C55U C66U, the yeast fitness is reported as at most 0.5. C24G A36G G50U U53A showed a yeast fitness of at most 0.5. Variant C24G A36U A37C C66U G67A has a yeast fitness of at most 0.5. C24G A36U A40U C46G G48C gave a yeast fitness of 0.557. In the case of C24G A36U A43U U64C, the yeast fitness is reported as at most 0.5. With C24G A36U U54A the yeast fitness was at most 0.5. C24G A36U U64C showed a yeast fitness of 0.52. Work on C24G A37C yielded a yeast fitness of 0.563. In the case of C24G A37C C49U A69U, the yeast fitness is reported as 0.545. In the case of C24G A37C G58A G68A, the yeast fitness is reported as at most 0.5. For C24G A37C G67A, the yeast fitness was at most 0.5. C24G A37C U59C C62U G68U showed a yeast fitness of at most 0.5. In the case of C24G A37G, the yeast fitness is reported as 0.612. Variant C24G A37G A42C A70U has a yeast fitness of at most 0.5. Variant C24G A37G G52C U64C has a yeast fitness of 0.602. For C24G A37G G56A G58A G67A, the yeast fitness was at most 0.5. With C24G A37G G63C C66G the yeast fitness was at most 0.5. With C24G A40C A69C the yeast fitness was at most 0.5. For C24G A40C C49A A69U, the yeast fitness was 0.589. C24G A40C G56U showed a yeast fitness of at most 0.5. C24G A40C U47A A69G showed a yeast fitness of at most 0.5. C24G A40C U64A A65C gave a yeast fitness of at most 0.5. Work on C24G A40G A57U G68A yielded a yeast fitness of at most 0.5. C24G A40G G50C C66U showed a yeast fitness of at most 0.5. Work on C24G A40U A43U C49G G50C C61U C66U yielded a yeast fitness of at most 0.5. With C24G A40U G67C the yeast fitness was at most 0.5. For C24G A40U U47A, the yeast fitness was at most 0.5. Variant C24G A42C has a yeast fitness of 0.63. C24G A42C A70U gave a yeast fitness of 0.616. C24G A42C G68A showed a yeast fitness of at most 0.5. Work on C24G A42G yielded a yeast fitness of 0.587. C24G A42G A43U C46U C62U gave a yeast fitness of at most 0.5. For C24G A42G A65G, the yeast fitness was at most 0.5. With C24G A42G A69U the yeast fitness was at most 0.5. With C24G A42U A45C the yeast fitness was at most 0.5. Work on C24G A42U C49U G67C yielded a yeast fitness of at most 0.5. C24G A42U G68A showed a yeast fitness of at most 0.5. Variant C24G A43C has a yeast fitness of 0.543. In the case of C24G A43C A57U, the yeast fitness is reported as at most 0.5. C24G A43C C62U A65G showed a yeast fitness of at most 0.5. Work on C24G A43C G48A G58A G68C yielded a yeast fitness of at most 0.5. With C24G A43C G52C C55U A69C the yeast fitness was at most 0.5. C24G A43G G63U U64A gave a yeast fitness of 0.577. C24G A43G U47A showed a yeast fitness of at most 0.5. For C24G A43G U47A U53A G68C, the yeast fitness was at most 0.5. Variant C24G A43U has a yeast fitness of 0.703. Variant C24G A45C A69U has a yeast fitness of 0.611. Work on C24G A45C C49A G52A yielded a yeast fitness of at most 0.5. With C24G A45G G51C U54A G56C the yeast fitness was at most 0.5. Work on C24G A45G U53G yielded a yeast fitness of at most 0.5. With C24G A57C U64A the yeast fitness was at most 0.5. C24G A57G showed a yeast fitness of 0.524. Variant C24G A57G A70G has a yeast fitness of at most 0.5. C24G A57G C61A A65C C66U showed a yeast fitness of at most 0.5. C24G A57U gave a yeast fitness of 0.578. Work on C24G A57U A69C yielded a yeast fitness of at most 0.5. For C24G A57U G58A A65U, the yeast fitness was at most 0.5. C24G A57U G67C gave a yeast fitness of 0.612. Work on C24G A65G yielded a yeast fitness of 0.703. Work on C24G A65U G68A yielded a yeast fitness of at most 0.5. Variant C24G A69G has a yeast fitness of 0.503. For C24G A69U, the yeast fitness was 0.658. Work on C24G A70U yielded a yeast fitness of 0.639. With C24G C27A A45C C62G the yeast fitness was at most 0.5. C24G C27G gave a yeast fitness of 0.593. In the case of C24G C27G A36U G38C C60G C66A, the yeast fitness is reported as at most 0.5. C24G C27G A40C U47A gave a yeast fitness of at most 0.5. C24G C27G A45C gave a yeast fitness of at most 0.5. Work on C24G C27G C60U yielded a yeast fitness of 0.8. Work on C24G C27U A43U G52C yielded a yeast fitness of at most 0.5. Variant C24G C27U C29G C34G A36G A43U has a yeast fitness of at most 0.5. Variant C24G C27U C33U A45G G50C G68A has a yeast fitness of at most 0.5. With C24G C27U C33U A57C the yeast fitness was at most 0.5. With C24G C27U C33U G48A G50C G68A the yeast fitness was at most 0.5. Work on C24G C27U C33U G50C A65G G68A yielded a yeast fitness of at most 0.5. With C24G C27U G51C U64A the yeast fitness was at most 0.5. C24G C27U G52C gave a yeast fitness of 0.566. C24G C27U U28C showed a yeast fitness of at most 0.5. Work on C24G C27U U53A yielded a yeast fitness of at most 0.5. For C24G C29A A40G G50C, the yeast fitness was at most 0.5. With C24G C29A A43U the yeast fitness was at most 0.5. With C24G C29A G44C C61U the yeast fitness was 0.787. Work on C24G C29G yielded a yeast fitness of at most 0.5. Variant C24G C29G C33A G48A C55G has a yeast fitness of at most 0.5. In the case of C24G C29G C46G G67C, the yeast fitness is reported as at most 0.5. For C24G C29G C49G, the yeast fitness was at most 0.5. In the case of C24G C29G G39C, the yeast fitness is reported as 0.513. With C24G C29G G67A the yeast fitness was 0.57. In the case of C24G C29G U32A G52C, the yeast fitness is reported as at most 0.5. For C24G C29U, the yeast fitness was 0.521. In the case of C24G C29U A42G G51C, the yeast fitness is reported as at most 0.5. For C24G C29U G38C, the yeast fitness was 0.62. C24G C30A showed a yeast fitness of 0.777. C24G C30A A40C showed a yeast fitness of 0.547. With C24G C30A A40C A57G C61U the yeast fitness was at most 0.5. With C24G C30A A69C the yeast fitness was 0.547. C24G C30A C46U G52C gave a yeast fitness of at most 0.5. With C24G C30A G44C U47C U59A the yeast fitness was at most 0.5. Variant C24G C30A U47C has a yeast fitness of 0.586. For C24G C30G, the yeast fitness was 0.53.
